Usually pEC50 stands for the negative decadic logarithm of the EC50, by convention in mol/L. As a reminder, the pKi is the negative decadic logarithm of the Ki, by convention in mol/L. As usually defined, the Emax is the greatest response seen or fitted, relative to the assay's reference.

pEC50, pKi: −log10 of the molar value.

The results in this text go back to ChEMBL document CHEMBL1141512, “Arylsulfonamide CB2 receptor agonists: SAR and optimization of CB2 selectivity” (Bioorg Med Chem Lett, 2008).

The species entered for assay [1] is Homo sapiens. Put plainly: Selectivity for human CB2 receptor over human CB1 receptor by cAMP assay. The method, boiled down:
(§1)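 CHO cells stably expressing human CB2 or CB1 were seeded at 5000 cells/well and grown overnight at 37 °C. Compounds were added in stimulation buffer (1 mM IBMX, 0.25% BSA, 10 µM forskolin) for 30 min at 37 °C. cAMP was measured in lysates with a cAMP kit; 100% = forskolin-stimulated cAMP versus level with 200 nM CP-55940. EC50 came from a four-parameter logistic fit; efficacy is relative to CP-55940. Each run was triplicate, at least three times.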
(In general: cAMP levels reflect the balance of adenylyl cyclase and phosphodiesterase activity.)

Assay [2] concerns the target T1, Cannabinoid receptor 2 (Homo sapiens, UniProt P34972). Nature of the assay: Agonist activity at human CB2 receptor expressed in CHO cells assessed as inhibition of forskolin-stimulated cAMP level relative to CP-55940. On the set-up: Activity: scale not given: the % may be the effect or the level left. It is filed as functional, cell-based. Put shortly: as §1
Assay [3] concerns the target T1, Cannabinoid receptor 2. Nature of the assay: Agonist activity at human CB2 receptor expressed in CHO cells assessed as inhibition of forskolin-stimulated cAMP level. The format is functional, cell-based. Put shortly: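 CHO cells expressing human CB2, 5000 cells/well, incubated overnight at 37 °C. Compounds given in stimulation buffer with 1 mM IBMX, 0.25% BSA and 10 µM forskolin for 30 min at 37 °C. Cells lysed and cAMP read by enzyme-fragment kit. Forskolin-stimulated cAMP versus cAMP with 200 nM CP-55940 defines 100%. EC50 from four-parameter logistic fit. Triplicate, at least three runs.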

In assay [4] the target is Cannabinoid receptor 1 (Homo sapiens, UniProt P21554). Put plainly: Displacement of [3H]CP-55940 from human CB1 receptor expressed in HEK cells. It is filed as cell-based, HEK293. Put shortly: (§2)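 SPA binding with HEK membranes expressing human CB1 (2.5 µg/well) or CB2 (2 µg/well) on poly-L-lysine beads. Buffer: 50 mM Tris pH 7.5, 2.5 mM EDTA, 5 mM MgCl2, 0.8% fatty-acid-free BSA. Compounds at 1e-5 to 1e-10 M. [3H]-CP-55940 final 2.5 nM (CB1) or 4 nM (CB2). IC50 from four-parameter logistic fit, converted to Ki by Cheng-Prusoff.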
In general terms: Displacement assays read how much labelled ligand stays bound in the presence of the test substance.

Assay [5] addresses T1, Cannabinoid receptor 2. Nature of the assay: Displacement of [3H]CP-55940 from human CB2 receptor expressed in HEK cells. The format is cell-based, HEK293. The method, boiled down:
as §2

T1 sequence (P34972 whole entry, the tested form may be a part): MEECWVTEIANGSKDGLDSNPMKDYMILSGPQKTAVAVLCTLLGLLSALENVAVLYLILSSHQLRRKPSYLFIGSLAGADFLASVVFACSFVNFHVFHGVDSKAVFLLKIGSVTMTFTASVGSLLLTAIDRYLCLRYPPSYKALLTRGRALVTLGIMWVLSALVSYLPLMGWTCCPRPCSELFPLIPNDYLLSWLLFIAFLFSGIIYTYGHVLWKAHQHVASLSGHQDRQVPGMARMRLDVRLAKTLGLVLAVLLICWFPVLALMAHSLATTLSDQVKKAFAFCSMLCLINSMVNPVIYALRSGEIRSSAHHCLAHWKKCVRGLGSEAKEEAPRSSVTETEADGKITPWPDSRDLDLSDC
Cannabinoid receptor 1, sequence (P21554 whole entry): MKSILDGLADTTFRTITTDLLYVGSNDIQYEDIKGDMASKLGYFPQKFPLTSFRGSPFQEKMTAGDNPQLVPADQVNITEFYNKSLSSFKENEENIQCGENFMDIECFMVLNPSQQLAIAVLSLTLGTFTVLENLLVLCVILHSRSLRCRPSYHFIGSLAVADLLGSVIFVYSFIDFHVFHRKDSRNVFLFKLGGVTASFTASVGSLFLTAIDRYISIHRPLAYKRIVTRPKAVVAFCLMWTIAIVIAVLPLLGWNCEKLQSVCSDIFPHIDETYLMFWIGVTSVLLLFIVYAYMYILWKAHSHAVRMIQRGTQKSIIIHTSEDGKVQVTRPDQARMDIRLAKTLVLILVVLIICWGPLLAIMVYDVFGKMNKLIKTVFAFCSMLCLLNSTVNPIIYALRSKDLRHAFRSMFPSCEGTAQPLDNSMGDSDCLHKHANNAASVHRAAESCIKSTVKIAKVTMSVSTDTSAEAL

As for `Cc1ccccc1NC(=O)c1ccc(C)c(S(=O)(=O)N2CCCCC2)c1`, in assay [1], the Selectivity ratio stood at 1.5. In addition, the Activity in assay [2] came to 76%. In assay [3], the pEC50 is 6.81.
On the same counts, the results for `O=C(c1ccc(Cl)c(S(=O)(=O)N2CCCC2)c1)N1CC[C@@H]2CCCC[C@H]2C1` (relative stereo) are 3770, 89% and 8.52.
Regarding `Cc1ccc(C(=O)N2CCC3CCCCC3C2)cc1S(=O)(=O)N1CCOCC1` (stereo not drawn), in assay [1], the Selectivity ratio stood at 2640. The Activity in assay [2] was found to be 104%. For the same compound, the pEC50 in assay [3] was 8.30.
Take `O=C(c1ccc(C2CCCCC2)c(S(=O)(=O)N2CCCC2)c1)N1CCC2CCCCC2C1` (stereo not drawn): in assay [3], the pEC50 is < 4.70.
For the compound `Cc1ccc(C(=O)N2CCC3CCCCC3C2)cc1S(=O)(=O)N1CCC1` (stereo not drawn), the Selectivity ratio in assay [1] is > 1500. The Activity in assay [2] was determined as 94%. Besides, in assay [3], the pEC50 was 7.89.
As for `Cc1ccc(C(=O)Nc2ccccc2)cc1S(=O)(=O)N1CCCCC1`, the Selectivity ratio in assay [1] is 6. The Activity in assay [2] amounted to 74%. The pEC50 in assay [3] was 6.86.
In the case of `Cc1ccc(C(=O)N2CCC3CCCCC3C2)cc1S(=O)(=O)N1CCCC1` (stereo not drawn), the Selectivity ratio in assay [1] came out at 2240. Moreover, the Activity in assay [2] is 94%. In addition, the pEC50 in assay [3] is 8.40.
On to `Cc1ccc(C(=O)Nc2cccc(Cl)c2)cc1S(=O)(=O)N1CCCCC1`, for which the Selectivity ratio in assay [1] was found to be 31. For the same compound, the Activity in assay [2] was 80%. Also, in assay [3], the pEC50 was 7.57.
As to `Cc1ccc(C(=O)N(C)C2CCCCC2)cc1S(=O)(=O)N1CCCCC1`, the Selectivity ratio in assay [1] turned out to be 38. Besides, the Activity in assay [2] turned out to be 86%. Moreover, the pEC50 in assay [3] was 6.92.
In the case of `Cc1ccc(C(=O)N2CCC3CCCCC3C2)cc1S(=O)(=O)N1CCCCC1` (stereo not drawn), the Selectivity ratio in assay [1] turned out to be 4330. For the same compound, in assay [2], the Activity amounted to 95%. Also, in assay [3], the pEC50 was 8.82.
On to `Cc1ccc(C(=O)N2CCCC3CCCCC32)cc1S(=O)(=O)N1CCCCC1` (stereo not drawn), for which the Selectivity ratio in assay [1] came out at 94. Besides, the Activity in assay [2] was 82%. Moreover, in assay [3], the pEC50 is 8.22.
Turning to `Cc1ccc(C(=O)Nc2nccc3ccccc23)cc1S(=O)(=O)N1CCCCC1`, the Selectivity ratio in assay [1] stood at 25. Also, the Activity in assay [2] came to 98%. In addition, in assay [3], the pEC50 is 9.00.
As to `Cc1ccc(C(=O)Nc2ccc3ccccc3n2)cc1S(=O)(=O)N1CCCCC1`, the Activity in assay [2] was found to be 45%. In assay [3], the pEC50 was 6.71.
Turning to `Cc1ccc(C(=O)N2CCC3CCCCC3C2)cc1S(=O)(=O)N1CCSCC1` (stereo not drawn), the Selectivity ratio in assay [1] was determined as 3250. Also, the Activity in assay [2] amounted to 90%. Besides, in assay [3], the pEC50 is 9.00.
With `Cc1ccc(C(=O)N2CCC3CCCCC3C2)cc1S(=O)(=O)Nc1ccccc1` (stereo not drawn), the negative-log EC50 (pEC50) in assay [3] is < 4.70.
In the case of `Cc1ccc(C(=O)N[C@H](C)C2CCCCC2)cc1S(=O)(=O)N1CCCCC1`, in assay [1], the Selectivity ratio turned out to be 45. In addition, the Activity in assay [2] worked out at 85%. Further, the pEC50 in assay [3] is 7.74.
As for `Cc1ccc(C(=O)N2CCC3CCCCC3C2)cc1S(=O)(=O)N1CCN(C(C)C)CC1` (stereo not drawn), the Activity in assay [2] was 45%. In addition, the pEC50 in assay [3] is 6.23.
In the case of `O=C(NC1CCCCC1)c1ccc(Cl)c(S(=O)(=O)N2CCCC2)c1`, in assay [1], the Selectivity ratio turned out to be 85. The Activity in assay [2] amounted to 74%. Moreover, the pEC50 in assay [3] was 8.52.
Regarding `COc1ccccc1NC(=O)c1ccc(C)c(S(=O)(=O)N2CCCCC2)c1`, the Selectivity ratio in assay [1] was 9. Besides, the Activity in assay [2] was determined as 91%. In addition, the pEC50 in assay [3] was 7.68.
As to `Cc1ccc(C(=O)Nc2ccccc2S(C)(=O)=O)cc1S(=O)(=O)N1CCCCC1`, in assay [1], the Selectivity ratio stood at 66. In assay [2], the Activity was determined as 96%. For the same compound, the pEC50 in assay [3] was 8.22.
In the case of `O=C(c1cccc(S(=O)(=O)N2CCCC2)c1)N1CC[C@@H]2CCCC[C@H]2C1` (relative stereo), the negative-log EC50 (pEC50) in assay [3] was < 4.70.
For the compound `Cc1ccc(C(=O)N2CCC3CCCCC3C2)cc1S(=O)(=O)N1CCCCCC1` (stereo not drawn), the Selectivity ratio in assay [1] turned out to be 3280. Moreover, the Activity in assay [2] turned out to be 100%. Besides, the pEC50 in assay [3] is 8.70.
`Cc1ccc(C(=O)N2CCC3CCCCC3C2)cc1S(=O)(=O)NC(C)C` (stereo not drawn): in assay [1], the Selectivity ratio came out at 0.1. The Activity in assay [2] came to 101%. For the same compound, the pEC50 in assay [3] is 5.64.
With `Cc1ccc(C(=O)NC2CCCCC2)cc1S(=O)(=O)N1CCCC1`, the Selectivity ratio in assay [1] stood at 181. Further, in assay [2], the Activity amounted to 81%. Further, the pEC50 in assay [3] was 7.68.
Consider `Cc1ccc(C(=O)NC2CCCCC2)cc1S(=O)(=O)N1CCCCC1`, for which, in assay [1], the Selectivity ratio came out at 24. For the same compound, in assay [2], the Activity worked out at 86%. Also, the pEC50 in assay [3] is 7.85.
With `Cc1ccc(C(=O)N2CCC3CCCCC3C2)cc1S(=O)(=O)N1CCC(O)CC1` (stereo not drawn), the Selectivity ratio in assay [1] was 37. Also, the Activity in assay [2] was 86%. Moreover, the pEC50 in assay [3] was 6.67.
Take `Cc1ccc(C(=O)Oc2cccc3cccnc23)cc1S(=O)(=O)N1CCCCC1`: the Selectivity ratio in assay [1] was 1. The pKi in assay [4] is 8.52; in assay [5] it was 8.40. For the same compound, the Activity in assay [2] is 99%. Further, in assay [3], the pEC50 is > 9.00.
On to `Cc1ccc(C(=O)N2CCC3CCCCC3C2)cc1S(=O)(=O)N1CCS(=O)(=O)CC1` (stereo not drawn), for which, in assay [1], the Selectivity ratio stood at 7740. Further, the Activity in assay [2] amounted to 99%. Further, the pEC50 in assay [3] was 8.70.
As to `COc1ccc2c(c1)c(CCN1CCOCC1)c(C)n2C(=O)c1cccc(Cl)c1Cl`, in assay [2], the Activity is 44%. In addition, the pEC50 in assay [3] is 9.19.
On to `O=C(NC1CCCCC1)c1cccc(S(=O)(=O)N2CCCC2)c1`, for which the pEC50 in assay [3] was < 4.70.
For `Cc1ccc(C(=O)N2CCCCC2)cc1S(=O)(=O)N1CCCCC1`, the Selectivity ratio in assay [1] was > 240. In addition, the Emax in assay [2] stood at 85%. In addition, the pEC50 in assay [3] is 7.09.
Regarding `Cc1ccc(C(=O)N(C)c2ccccc2Cl)cc1S(=O)(=O)N1CCCCC1`, the pEC50 in assay [3] is < 4.70.
`CC(C)c1ccc(C(=O)NC2CCCCC2)cc1S(=O)(=O)N1CCCC1`: in assay [1], the Selectivity ratio is 60. For the same compound, the Activity in assay [2] turned out to be 86%. Moreover, in assay [3], the negative logarithm of the EC50 (pEC50) was 8.40.
As to `Cc1ccc(C(=O)Nc2ccccc2Cl)cc1S(=O)(=O)N1CCCCC1`, the Selectivity ratio in assay [1] was determined as 13. The Activity in assay [2] was found to be 89%. Besides, the pEC50 in assay [3] is 8.30.
Regarding `O=C(NCC1CCOCC1)c1cnc(Nc2ccc(Cl)cc2Cl)nc1C(F)(F)F`, the Selectivity ratio in assay [1] was > 470. The Activity in assay [2] was found to be 95%.
As for `Cc1ccc(C(=O)Nc2ccccc2C(F)(F)F)cc1S(=O)(=O)N1CCCCC1`, the Selectivity ratio in assay [1] was 96. Besides, in assay [2], the Activity came out at 92%. The pEC50 in assay [3] is 8.70.
Take `Cc1ccc(C(=O)N2CC[C@@H]3CCCC[C@H]3C2)cc1S(=O)(=O)N1CCCCC1` (relative stereo): the Selectivity ratio in assay [1] turned out to be 6890. Besides, the Activity in assay [2] worked out at 93%. In assay [3], the pEC50 was 9.00.
On the same counts, the results for `Cc1ccc(C(=O)Nc2cccc3cccnc23)cc1S(=O)(=O)N1CCCCC1` are 7, 100% and 8.40.
Regarding `Cc1ccc(C(=O)NC2(C)CCCCC2)cc1S(=O)(=O)N1CCCCC1`, the Activity in assay [2] came to 58%. For the same compound, the negative-log EC50 (pEC50) in assay [3] is 7.74.
Regarding `CC(C)c1ccc(C(=O)N2CCC3CCCCC3C2)cc1S(=O)(=O)N1CCCC1` (stereo not drawn), the Selectivity ratio in assay [1] came to 2860. Moreover, the Activity in assay [2] was found to be 101%. Besides, in assay [3], the pEC50 was 9.40.
With `O=C(c1ccc(Cl)c(S(=O)(=O)N2CCCC2)c1)N1CCC2CCCCC2C1` (stereo not drawn), in assay [1], the Selectivity ratio came out at 520. For the same compound, the Activity in assay [2] came out at 93%. Also, the pEC50 in assay [3] is 8.40.
For the compound `Cc1ccc(C(=O)N[C@@H](C)C2CCCCC2)cc1S(=O)(=O)N1CCCCC1`, in assay [1], the Selectivity ratio amounted to 2. In assay [2], the Activity amounted to 73%. The pEC50 in assay [3] was 8.30.
On to `Cc1ccc(C(=O)Nc2ccc(Cl)cc2)cc1S(=O)(=O)N1CCCCC1`, for which the Activity in assay [2] was 117%. Also, the pEC50 in assay [3] was 4.85.
For `Cc1ccc(C(=O)N2CCC3CCCCC3C2)cc1S(=O)(=O)NCC(C)C` (stereo not drawn), the Selectivity ratio in assay [1] worked out at 939. For the same compound, the Activity in assay [2] was 96%. Further, the pEC50 in assay [3] is 7.85.
